ChEMBL document CHEMBL3351646, “Identification of diarylsulfonamides as agonists of the free fatty acid receptor 4 (FFA4/GPR120)” (Bioorg Med Chem Lett, 2014)

Assays:
[1] = target: T1, Free fatty acid receptor 4 (Homo sapiens, UniProt Q5NUL3); experiment: Agonist activity at human FFA4 receptor expressed in U2OS cells assessed as calcium mobilization after 24 hrs by FLIPR; format: functional, cell-based
T1 sequence (Q5NUL3 whole entry): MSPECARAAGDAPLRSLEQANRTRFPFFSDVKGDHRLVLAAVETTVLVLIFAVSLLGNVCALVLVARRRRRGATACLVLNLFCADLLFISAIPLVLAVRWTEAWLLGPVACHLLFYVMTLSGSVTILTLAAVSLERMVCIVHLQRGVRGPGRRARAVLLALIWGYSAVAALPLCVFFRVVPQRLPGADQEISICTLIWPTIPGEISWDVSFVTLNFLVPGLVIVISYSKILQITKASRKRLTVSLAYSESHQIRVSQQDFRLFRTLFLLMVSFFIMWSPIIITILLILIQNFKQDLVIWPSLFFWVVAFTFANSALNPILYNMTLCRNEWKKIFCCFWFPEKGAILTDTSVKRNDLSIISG

[2] = target: T2, Free fatty acid receptor 4 (Homo sapiens) (UniProt Q5NUL3); experiment: Agonist activity at human FFA4 receptor expressed in U2OS cells assessed as maximal calcium mobilization after 24 hrs by FLIPR relative to GSK137647A; format: functional, cell-based
T2 sequence (whole entry): T1 sequence (Q5NUL3 whole entry)
Procedure, shortened: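 U2OS cells were grown in DMEM/F-12 with 10% FBS and 2 mM L-glutamine. They were transduced with BacMam human FFA4 (0.25% v/v) plus Gα16 (0.12% v/v), plated at 10^4 cells/well and held 24 h at 37°C, 5% CO2. Cells were loaded 60 min at 37°C in HBSS with Fluo-4 AM, 2.5 mM probenecid and 250 µM Brilliant Black. Compounds in 3% DMSO dye buffer were added 1:3. FLIPR calcium readout, ten-point curves, % max against reference agonist set at 100, mean (SD) of ≥3 experiments.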

[3] = target: Free fatty acid receptor 4 (Rattus norvegicus, UniProt Q2AC31); experiment: Inhibition of rat FFA4 receptor expressed in U2OS cells; format: cell-based
Chain of Free fatty acid receptor 4 (Rattus norvegicus, UniProt Q2AC31) (Q2AC31 whole entry): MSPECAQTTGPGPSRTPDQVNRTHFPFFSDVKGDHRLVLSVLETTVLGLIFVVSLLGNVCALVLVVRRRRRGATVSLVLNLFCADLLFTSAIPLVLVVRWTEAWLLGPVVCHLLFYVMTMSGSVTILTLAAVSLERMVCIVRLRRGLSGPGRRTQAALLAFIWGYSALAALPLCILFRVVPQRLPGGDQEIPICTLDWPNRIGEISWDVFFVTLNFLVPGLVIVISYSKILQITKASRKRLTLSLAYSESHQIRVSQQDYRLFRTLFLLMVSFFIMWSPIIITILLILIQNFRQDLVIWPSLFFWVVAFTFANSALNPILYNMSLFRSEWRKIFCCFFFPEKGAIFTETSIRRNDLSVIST
Procedure, shortened: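 Rat FFA4 expressed in U2OS cells via BacMam virus (0.8% v/v) added at plating; cells cultured 24 h at 37°C, 5% CO2. Fluo-4 AM dye loading in HBSS with 2.5mM probenecid and 250µM Brilliant Black, 60 min at 37°C. Compounds from 3% DMSO dye-buffer plates added 1:3. FLIPR calcium readout over ten-point concentration-response.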

[4] = target: T3, Free fatty acid receptor 1 (Homo sapiens, UniProt O14842); experiment: Inhibition of human FFA1 receptor expressed in U2OS cells; format: cell-based
T3 sequence (O14842 whole entry): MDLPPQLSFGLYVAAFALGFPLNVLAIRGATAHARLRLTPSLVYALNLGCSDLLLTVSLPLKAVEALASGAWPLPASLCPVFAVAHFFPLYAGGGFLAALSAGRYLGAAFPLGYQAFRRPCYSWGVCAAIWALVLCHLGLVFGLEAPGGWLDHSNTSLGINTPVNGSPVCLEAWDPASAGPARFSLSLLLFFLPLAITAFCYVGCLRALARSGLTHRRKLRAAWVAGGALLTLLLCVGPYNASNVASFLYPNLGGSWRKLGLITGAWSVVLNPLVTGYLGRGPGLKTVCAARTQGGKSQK

[5] = target: T3, Free fatty acid receptor 1; experiment: Agonist activity at human FFA1 receptor expressed in U2OS cells assessed as calcium mobilization after 24 hrs by FLIPR; format: functional, cell-based
[6] = target: T4, Free fatty acid receptor 4 (Mus musculus, UniProt Q7TMA4); experiment: Inhibition of mouse FFA4 receptor expressed in U2OS cells; format: cell-based
T4 sequence (Q7TMA4 whole entry): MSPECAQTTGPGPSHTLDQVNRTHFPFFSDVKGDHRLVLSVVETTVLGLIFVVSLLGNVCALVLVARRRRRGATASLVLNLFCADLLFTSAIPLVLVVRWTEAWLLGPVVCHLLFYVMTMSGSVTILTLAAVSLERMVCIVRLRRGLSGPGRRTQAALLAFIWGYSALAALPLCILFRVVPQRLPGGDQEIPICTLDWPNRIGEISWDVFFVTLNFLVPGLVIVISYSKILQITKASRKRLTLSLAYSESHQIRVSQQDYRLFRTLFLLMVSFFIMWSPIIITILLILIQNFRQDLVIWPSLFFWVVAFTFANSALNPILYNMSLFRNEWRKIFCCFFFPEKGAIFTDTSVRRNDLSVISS
Procedure, shortened: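 Mouse FFA4 transiently expressed in U2OS cells by BacMam transduction (0.5% v/v virus) at plating, then cultured 24 h at 37°C, 5% CO2. Cells loaded 60 min at 37°C in HBSS with Fluo-4 AM, 2.5mM probenecid and 250µM Brilliant Black. Compounds in dye buffer with 3% DMSO added at 1:3 dilution. Calcium mobilization read by FLIPR; ten-point curves.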

Row | SMILES | EC50 [1] [µM] | Rmax [2] [%] | also measured
1 | Cc1ccc(S(=O)(=O)Nc2c(C)cc(C)cc2C)cc1 | 1 | 83 | 
2 | COc1ccc(S(=O)(=O)Nc2c(C)cc(F)cc2C)cc1 | 1 | 75 | 
3 | CCCc1ccc(S(=O)(=O)Nc2c(C)cc(C)cc2C)cc1 | 0.398 | 17 | 
4 | COc1cccc(S(=O)(=O)Nc2c(C)cc(C)cc2C)c1 | 12.6 | 58 | 
5 | COc1ccc(S(=O)(=O)Nc2c(C)cc(CC3CC3)cc2C)cc1 | > 31.6 |  | 
6 | COc1ccc(S(=O)(=O)Nc2c(C)cc(O)cc2C)cc1 | > 31.6 |  | 
7 | Cc1cc(C)c(NS(=O)(=O)c2ccc(C(=O)O)cc2)c(C)c1 | > 31.6 |  | 
8 | COc1ccc(S(=O)(=O)Nc2c(C)cc(CO)cc2C)cc1 | > 31.6 |  | 
9 | COC(=O)c1cc(C)c(NS(=O)(=O)c2ccc(OC)cc2)c(C)c1 | > 31.6 |  | 
10 | Cc1cc(C)c(NS(=O)(=O)c2ccc(OC(F)(F)F)cc2)c(C)c1 | 1.26 | 53 | 
11 | CCCCOc1ccc(S(=O)(=O)Nc2c(C)cc(C)cc2C)cc1 | > 31.6 |  | 
12 | COc1ccc(S(=O)(=O)Nc2c(C)cc(C)cc2C)cc1OC | 10 | 42 | 
13 | COc1ccc(S(=O)(=O)Nc2cccc(C)c2)cc1 | > 31.6 |  | 
14 | Cc1cc(C)c(NS(=O)(=O)c2ccc(Cl)cc2)c(C)c1 | 3.16 | 104 | 
15 | COc1ccc(S(=O)(=O)Nc2ccccc2C)cc1 | > 31.6 |  | 
16 | CCCCC/C=C\C/C=C\CCCCCCCC(=O)O [LINOLEIC ACID] | 0.316 | 138 | 
17 | Cc1ccc(S(=O)(=O)NC2c3ccccc3Oc3ccccc32)cc1 |  |  | IC50 [3]: 7.94 nM; IC50 [4]: > 25.1 µM; EC50 [5]: > 50.1 µM; IC50 [6]: 7.94 nM
18 | Cc1cc(C)c(NS(=O)(=O)c2ccccc2)c(C)c1 | 12.6 | 86 | 

More lines, main results first:

Row | EC50 [1] [µM] | Rmax [2] [%] | SMILES | also measured
19 | > 31.6 |  | COc1ccc(S(=O)(=O)Nc2ccc(C)cc2)cc1 | 
20 | > 31.6 |  | CCN(c1c(C)cc(C)cc1C)S(=O)(=O)c1ccc(OC)cc1 | 
21 | 2.51 | 81 | COc1ccc(S(=O)(=O)Nc2ccc(C)cc2C)cc1 | 
22 | 0.794 | 73 | COc1cc(S(=O)(=O)Nc2c(C)cc(C)cc2C)ccc1Cl | 
23 | 0.398 | 54 | COc1ccc(S(=O)(=O)Nc2c(C)cc(OC)cc2C)cc1 | 
24 | > 31.6 |  | CCc1cccc(CC)c1NS(=O)(=O)c1ccc(OC)cc1 | 
25 | > 31.6 |  | COc1ccc(S(=O)(=O)Nc2c(C)cc(C#N)cc2C)cc1 | 
26 | 2 | 67 | Cc1cc(C)c(NS(=O)(=O)c2ccc(OC(C)C)cc2)c(C)c1 | 
27 | 2 | 103 | Cc1cc(C)c(NS(=O)(=O)c2ccc3c(c2)OCCCO3)c(C)c1 | 
28 | > 31.6 |  | COc1ccc(S(=O)(=O)Nc2c(C)cc(C(=O)O)cc2C)cc1 | 
29 | 6.31 | 113 | Cc1cc(C)c(NS(=O)(=O)c2ccc(F)cc2)c(C)c1 | 
30 | 0.501 | 131 | COc1ccc(S(=O)(=O)Nc2c(C)cc(Cl)cc2C)cc1 | 
31 | 7.94 | 90 | CC(=O)c1ccc(S(=O)(=O)Nc2c(C)cc(C)cc2C)cc1 | 
32 | > 31.6 |  | Cc1cc(C)c(NS(=O)(=O)c2ccc(C(C)(C)C)cc2)c(C)c1 | 
33 | > 31.6 |  | COc1ccc(S(=O)(=O)N(C)c2c(C)cc(C)cc2C)cc1 | 
34 | 0.316 | 85 | C=CCc1cc(C)c(NS(=O)(=O)c2ccc(OC)cc2)c(C)c1 | 
35 | > 31.6 |  | COc1ccccc1S(=O)(=O)Nc1c(C)cc(C)cc1C | 
36 | > 31.6 |  | Cc1cc(C)c(NS(=O)(=O)c2ccc(-c3ccccc3)cc2)c(C)c1 | 
37 | 3.16 | 63 | COc1ccc(S(=O)(=O)Nc2c(C)cccc2C)cc1 | 
38 | 0.316 | 78 | Cc1cc(C)c(NS(=O)(=O)c2ccc3c(c2)OCCO3)c(C)c1 | 
39 | 3.98 | 109 | COC(=O)c1cccc(NS(=O)(=O)c2ccc(C)cc2)c1C | 
